The values that follow come from ChEMBL document CHEMBL4020839, “Class I HDAC Inhibitors Display Different Antitumor Mechanism in Leukemia and Prostatic Cancer Cells Depending on Their p53 Status” (J Med Chem, 2018).

As a reminder, the pIC50 is the IC50 on a negative log10 scale, so that one unit is a factor of ten.

SMILES strings stand for the structures. pIC50: −log10 of the molar value. Calls of active or inactive are those of the source. No cut-off for these calls is given here.

In assay [1] the test system is MV4-11. In words: Cell cycle arrest in human MV4-11 cells assessed as accumulation at subG1 phase after 24 hrs by propidium iodide staining based flow cytometry. It is filed as functional.
Assay [2] has as its system MV4-11. Description: Induction of apoptosis in human MV4-11 cells assessed as increase in cleaved caspase-3 level at 1 to 2 uM after 24 hrs by Western blot method. It is filed as functional, cell-based. The gist of the method: (§1)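 MV4-11 (1,500,000/well) or PC-3 (300,000/well) grown 12 h, then treated 24 h at 1 and 2 μM, with 5 μM SAHA as reference. RIPA lysis, sonication and centrifugation, BCA normalization. NuPAGE 4–12% Bis-Tris gel in MES, transfer, primary antibodies 1/1000 overnight at 4 °C. Actin as loading control.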
On the technique in general: In western blotting, separated proteins are transferred to a membrane and probed.

Assay [3] concerns MV4-11. Description: Antiproliferative activity against human MV4-11 cells assessed as cell death at 2 to 10 uM after 24 to 48 hrs by CellTiter-Blue assay. Type of assay: functional, cell-based. The gist of the method: (§2)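 MV4-11 and PC-3 cells treated with 10 or 2 μM (or 0 μM) and sampled at 24 and 48 h. Viable cells measured by CellTiter-Blue resorufin fluorescence, read as in the EC50 assay, which is proportional to viable cell number. Representative of n = 2 experiments.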
In general terms: Alamar Blue is a resazurin reagent that responds to reducing activity.

Assay [4] deals with Histone deacetylase 3 (Homo sapiens) (UniProt O15379). The conditions noted are these: 0.25 to 2 uM.
Assay [5] deals with PC-3. In words: Downregulation of HDAC6 protein expression in human PC3 cells at 1 to 2 uM after 24 hrs by Western blot method. Type of assay: functional, cell-based. The gist of the method: as §1
For assay [6], the system named is MV4-11. In words: Downregulation of HDAC1 protein expression in human MV4-11 cells at 1 to 2 uM after 24 hrs by Western blot method. Type of assay: functional, cell-based. Summed up:
as §1

The test system of assay [7] is MV4-11. In words: Induction of p53 degradation in human MV4-11 cells up to 2 uM up to 6 hrs by Western blot analysis. It is filed as functional, cell-based.
Assay [8] concerns PC-3. In words: Antiproliferative activity against human PC3 cells assessed as cell viability at 10 uM after 48 hrs by CellTiter-Blue assay relative to control. It is filed as functional. The note with it: PC-3, 48 h, read-out: Activity. The gist of the method:
as §2

Assay [9] addresses T1, Protein deacetylase HDAC6 (Homo sapiens, UniProt Q9UBN7).
T1 sequence (Q9UBN7 whole entry): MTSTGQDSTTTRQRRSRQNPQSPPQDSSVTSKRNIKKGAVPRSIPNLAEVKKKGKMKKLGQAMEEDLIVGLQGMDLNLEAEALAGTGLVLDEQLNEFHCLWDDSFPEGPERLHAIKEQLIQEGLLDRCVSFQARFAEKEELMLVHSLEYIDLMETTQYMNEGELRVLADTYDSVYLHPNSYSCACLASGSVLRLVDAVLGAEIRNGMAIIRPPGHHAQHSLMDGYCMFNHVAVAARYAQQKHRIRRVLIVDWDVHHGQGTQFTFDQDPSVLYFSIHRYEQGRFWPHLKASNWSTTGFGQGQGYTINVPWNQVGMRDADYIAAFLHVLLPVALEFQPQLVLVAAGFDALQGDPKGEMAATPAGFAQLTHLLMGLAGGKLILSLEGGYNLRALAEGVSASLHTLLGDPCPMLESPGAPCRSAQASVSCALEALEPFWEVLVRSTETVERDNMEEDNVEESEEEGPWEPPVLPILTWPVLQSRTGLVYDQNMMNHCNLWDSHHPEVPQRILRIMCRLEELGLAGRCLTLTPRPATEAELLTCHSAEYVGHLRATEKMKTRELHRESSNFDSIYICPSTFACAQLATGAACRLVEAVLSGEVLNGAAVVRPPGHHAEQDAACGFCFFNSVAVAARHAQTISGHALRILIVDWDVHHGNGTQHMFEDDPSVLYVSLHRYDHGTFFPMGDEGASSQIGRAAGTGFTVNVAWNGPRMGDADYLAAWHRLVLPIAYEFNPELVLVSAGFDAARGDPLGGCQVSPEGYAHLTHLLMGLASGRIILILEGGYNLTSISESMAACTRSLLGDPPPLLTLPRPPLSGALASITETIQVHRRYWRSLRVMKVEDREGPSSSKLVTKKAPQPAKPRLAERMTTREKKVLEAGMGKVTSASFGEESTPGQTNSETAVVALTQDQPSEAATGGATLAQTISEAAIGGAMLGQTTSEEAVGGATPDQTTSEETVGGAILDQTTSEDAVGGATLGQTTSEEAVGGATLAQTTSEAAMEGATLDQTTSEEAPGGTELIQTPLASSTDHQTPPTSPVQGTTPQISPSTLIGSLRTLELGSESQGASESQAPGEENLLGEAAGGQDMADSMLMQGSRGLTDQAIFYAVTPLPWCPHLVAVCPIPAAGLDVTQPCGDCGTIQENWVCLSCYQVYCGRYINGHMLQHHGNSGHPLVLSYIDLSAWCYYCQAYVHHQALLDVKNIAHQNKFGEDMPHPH
In words: Inhibition of HDAC6 (unknown origin) using Boc-Lys(acetyl)-AMC as substrate preincubated for 1 hr followed by substrate addition measured after 2 hrs by fluorescence assay. Summed up:
(§3)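 Recombinant HDAC incubated with serial compound dilutions at 30 °C for 1 h. Reaction run 2 h at 30 °C, stopped with developer containing trypsin and TSA. Fluorescence read after 30 min at 360/460 nm. Inhibition relative to control wells; IC50 from variable-slope fit.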

The subject of assay [10] is MV4-11. In words: Cell cycle arrest in human MV4-11 cells assessed as accumulation at G1/S phase at 0.5 uM after 24 hrs by propidium iodide staining based flow cytometry. Type of assay: functional. For orientation: In flow cytometry, cells or beads pass a laser one at a time.
Assay [11] concerns PC-3. Description: Induction of apoptosis in human PC3 cells assessed as increase in cleaved caspase-3 level at 1 to 2 uM after 24 hrs by Western blot method. Type of assay: functional, cell-based. The gist of the method:
as §1

For assay [12], the system named is MV4-11. Description: Antiproliferative activity against human MV4-11 cells assessed as cell death at 10 uM after 48 hrs by CellTiter-Blue assay. Type of assay: functional, cell-based. The gist of the method:
as §2

Assay [13] has as its target Histone deacetylase 4 (Homo sapiens, UniProt P56524). In words: Inhibition of recombinant human N-terminal GST-tagged/C-terminal His-tagged HDAC4 (627 to 1084 residues) expressed in baculovirus expression system using Boc-Lys(trifluoroacetyl)-AMC as substrate preincubated for 1 hr followed by substrate addition measured after 2 hrs by fluorescence assay. The gist of the method: as §3

Assay [14] has as its system MV4-11. In words: Induction of p53 degradation in human MV4-11 cells up to 500 nM after 6 hrs in presence of proteasome inhibitor bortezomib by Western blot analysis. Type of assay: functional, cell-based.

Histone deacetylase 4, sequence (P56524 whole entry, the tested form may be a part): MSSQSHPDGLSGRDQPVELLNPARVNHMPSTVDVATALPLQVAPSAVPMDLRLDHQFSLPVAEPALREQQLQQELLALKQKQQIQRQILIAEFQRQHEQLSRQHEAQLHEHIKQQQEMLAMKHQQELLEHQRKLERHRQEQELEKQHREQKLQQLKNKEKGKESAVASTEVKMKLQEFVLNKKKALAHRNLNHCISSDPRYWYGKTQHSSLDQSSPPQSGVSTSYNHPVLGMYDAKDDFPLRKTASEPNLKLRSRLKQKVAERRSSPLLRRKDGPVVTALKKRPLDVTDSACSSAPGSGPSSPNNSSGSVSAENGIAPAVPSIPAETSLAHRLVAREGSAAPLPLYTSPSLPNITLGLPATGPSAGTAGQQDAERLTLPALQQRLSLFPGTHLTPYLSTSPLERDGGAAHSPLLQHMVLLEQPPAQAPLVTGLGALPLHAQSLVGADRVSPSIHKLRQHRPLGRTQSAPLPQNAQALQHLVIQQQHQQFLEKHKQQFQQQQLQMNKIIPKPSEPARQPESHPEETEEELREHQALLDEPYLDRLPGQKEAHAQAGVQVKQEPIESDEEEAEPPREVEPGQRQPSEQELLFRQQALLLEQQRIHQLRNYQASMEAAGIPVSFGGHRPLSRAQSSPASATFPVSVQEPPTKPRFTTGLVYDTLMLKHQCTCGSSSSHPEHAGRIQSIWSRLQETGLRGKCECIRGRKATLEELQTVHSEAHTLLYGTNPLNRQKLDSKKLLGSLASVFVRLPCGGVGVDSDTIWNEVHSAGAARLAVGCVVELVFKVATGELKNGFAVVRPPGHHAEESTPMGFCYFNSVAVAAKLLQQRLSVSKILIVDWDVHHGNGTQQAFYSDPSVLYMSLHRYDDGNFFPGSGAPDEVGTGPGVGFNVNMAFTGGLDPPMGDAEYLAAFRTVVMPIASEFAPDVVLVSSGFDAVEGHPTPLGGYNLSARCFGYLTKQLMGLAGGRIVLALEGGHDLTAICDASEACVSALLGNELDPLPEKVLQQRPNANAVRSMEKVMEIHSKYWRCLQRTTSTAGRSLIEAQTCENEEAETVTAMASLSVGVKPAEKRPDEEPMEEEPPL
Histone deacetylase 3 (Homo sapiens), sequence (O15379 whole entry): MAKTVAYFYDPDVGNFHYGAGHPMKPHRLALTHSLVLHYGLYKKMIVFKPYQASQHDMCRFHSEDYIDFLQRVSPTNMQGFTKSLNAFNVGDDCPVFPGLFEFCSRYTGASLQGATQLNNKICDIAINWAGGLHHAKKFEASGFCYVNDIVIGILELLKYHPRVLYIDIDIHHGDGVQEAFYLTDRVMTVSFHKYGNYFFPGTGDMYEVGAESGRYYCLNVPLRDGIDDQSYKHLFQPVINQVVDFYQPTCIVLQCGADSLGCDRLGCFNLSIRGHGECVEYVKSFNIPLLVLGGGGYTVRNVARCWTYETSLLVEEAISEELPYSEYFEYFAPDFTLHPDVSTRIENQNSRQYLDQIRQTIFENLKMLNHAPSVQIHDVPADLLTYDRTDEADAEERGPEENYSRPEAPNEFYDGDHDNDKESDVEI

For the compound `CCCNNC(=O)c1ccc(NC(=O)[C@H](Cc2c[nH]c3ccccc23)NC(=O)c2ccc(OC)cc2)cc1`, the Activity result in assay [1] is “Dose-dependent effect”. Further, the result in assay [2], in assay [3], in [7], in assay [10] and in assay [12] was Active. Further, in assay [4], the inhibition result was “Active”. The outcome in [5], in assay [6], in assay [11] and in assay [14] was inactive. Moreover, the viability at 10 µM in [8] amounted to 20%. The pIC50 in assay [9] is 4.00 to 4.30; in assay [13], below 4.30.
